Assay results reported in ChEMBL document CHEMBL4017501, “Paralog Specificity Determines Subcellular Distribution, Action Mechanism, and Anticancer Activity of TRAP1 Inhibitors” (J Med Chem, 2017).
pIC50: −log10 of the molar value.

Tests used:
[1] = target: T1, Heat shock protein 75 kDa, mitochondrial (Homo sapiens, UniProt Q12931); test: Inhibition of FITC3-labeled PU-H71 binding to recombinant human N-terminal His6-tagged TRAP1 (60 to 561 residues) expressed in Escherichia coli BL21(DE3) after 24 hrs by fluorescence polarization assay
T1 sequence (Q12931 whole entry): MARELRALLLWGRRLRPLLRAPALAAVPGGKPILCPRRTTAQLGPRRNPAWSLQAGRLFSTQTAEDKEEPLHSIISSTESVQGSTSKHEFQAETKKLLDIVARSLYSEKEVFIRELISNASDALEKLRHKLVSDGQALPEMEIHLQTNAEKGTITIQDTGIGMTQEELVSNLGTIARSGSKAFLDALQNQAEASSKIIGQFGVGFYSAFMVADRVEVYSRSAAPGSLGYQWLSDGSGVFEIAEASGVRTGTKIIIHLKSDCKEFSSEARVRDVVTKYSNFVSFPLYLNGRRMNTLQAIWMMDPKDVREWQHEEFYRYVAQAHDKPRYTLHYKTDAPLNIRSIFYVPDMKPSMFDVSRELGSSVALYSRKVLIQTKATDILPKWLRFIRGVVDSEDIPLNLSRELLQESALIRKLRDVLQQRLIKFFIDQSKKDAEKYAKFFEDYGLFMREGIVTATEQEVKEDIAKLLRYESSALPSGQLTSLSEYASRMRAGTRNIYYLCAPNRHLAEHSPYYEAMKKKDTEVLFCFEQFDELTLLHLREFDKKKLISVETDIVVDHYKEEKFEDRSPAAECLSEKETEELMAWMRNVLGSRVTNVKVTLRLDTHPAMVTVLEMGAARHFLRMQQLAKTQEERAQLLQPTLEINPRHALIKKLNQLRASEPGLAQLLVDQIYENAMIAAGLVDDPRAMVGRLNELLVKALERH
How it was run: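 Recombinant TRAP1 (100 nM) incubated with 10 nM 1-FITC3 probe and varying inhibitor concentrations for 24 h at 4 °C. Buffer: PBS-type salts with 1 mM DTT, 2 mM MgCl2, 0.1 mg/mL BSA, 0.05% NP40, pH 7.3. Polarization (mP) scaled to maximum and minimum values; mean ± SEM of two independent experiments.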

[2] = target: Heat shock protein HSP 90-alpha (Homo sapiens, UniProt P07900); test: Inhibition of FITC3-labeled PU-H71 binding to recombinant HSP90alpha (unknown origin) after 24 hrs by fluorescence polarization assay
[3] = target: T2, Heat shock protein HSP90 (Homo sapiens, UniProt P07900+P08238); test: Inhibition of HSP90 in human PC3 cells assessed as induction of HSP70 protein expression at 10 uM after 6 hrs by Western blot method; assay type: cell-based
[4] = Cytotoxicity against human corneal cells assessed as reduction in cell viability at 5 to 20 uM after 24 hrs by MTT assay; assay type: cell-based
How it was run: (§1)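 Corneal cells kept in corneal medium; hepatocytes isolated from 8-week-old BALB/c mice and kept in M199/EBSS with 10% FBS. Cells given a range of drug concentrations for 24 h. MTT absorbance read at 595 nm and normalized to DMSO; two independent experiments in duplicate, mean ± SEM.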

[5] = tested on: Hepatocyte; test: Cytotoxicity against mouse primary hepatocytes assessed as reduction in cell viability at 5 to 20 uM after 24 hrs by MTT assay; assay type: cell-based; how it was run: as §1
[6] = target: T2, Heat shock protein HSP90; test: Inhibition of HSP90 in human HeLa cells assessed as induction of HSP70 protein expression at 10 uM after 6 hrs by Western blot method; assay type: cell-based

pIC50 [1]	pIC50 [2]	SMILES	inhibition (INH) [3]	Activity [4]	Activity [5]	inhibition (INH) [6]
5.07	< 5.00	Nc1nc(Cl)c2cc(C(=O)O)n(Cc3ccc4c(c3)OCO4)c2n1	–	–	–	–
6.86	7.01	COc1c(C)cnc(Cn2ncc3c(Cl)nc(N)nc32)c1C	–	–	–	–
–	–	CO[C@H]1/C=C\C=C(/C)C(=O)NC2=CC(=O)C(NCCN(C)C)=C(C[C@@H](C)C[C@H](OC)[C@H](O)[C@@H](C)/C=C(\C)[C@@H]1OC(N)=O)C2=O [ALVESPIMYCIN]	Active	Toxic	Toxic	Active
5.20	5.05	Nc1nc(Cl)c2cnn(Cc3ccc4c(c3)OCO4)c2n1	–	–	–	–
